# Columns and labels:
# Type in all cases: cell-based
# [1] = biological target: human CD4 (CD4-YFP) (Homo sapiens, UniProt P01730); experiment: CD4 down-modulation in CD4-YFP transfected CHO cells; settings: for CD4 down-modulation (in words): CD4-YFP CHO cells
# Method in brief: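 CHO cells stably expressing human CD4 fused at its C-terminus to YFP were exposed for 24 h at 37 °C to 1:5 serial dilutions of test compound. Cells were washed, fixed in 1% formaldehyde, and read at once by flow cytometry (488 nm laser). YFP MFI was expressed as % of matched untreated cells, after subtracting the background of non-transfected cells. IC50 is the 50% decrease in CD4. Mean ± SD, n = 3.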
# [2] = tested on: MT-4 cells; experiment: Cytotoxicity in MT-4 cells; settings: CC50 MT-4 cells / IC50 CD4 down-modulation
# [3] = tested on: HIV-1 NL4.3 (X4); experiment: HIV-1 NL4.3 replication in MT-4 cells; settings: HIV-1 NL4.3 in MT-4 cells
# Method in brief: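 MT-4 cells at 3.75×10^5 cells/mL in RPMI 1640 with 10% FBS and 2 mM L-glutamine were preincubated 15 min with test compound. HIV-1 NL4.3 (30 pg/well) was then added and cells were kept at 37 °C. On day 4, viability was read by MTS/PES at 490 and 700 nm, giving the IC50 for viral replication. Mean ± SD, n = 2 or 3.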
structure (smiles),measurement,setting,value
"C=C1CN(S(=O)(=O)c2ccc(C)cc2)CCc2cc(CCCC)cc(n2)CCN(S(=O)(=O)c2ccc(C)cc2)C1.Cl [Compound 3j, 13-Butyl-6-methylene-4,8-di(p-toluenesulfonyl)-4,8,15-triazabicyclo[9.3.1]pentadeca-1(15),11,13-triene]",IC50,[1],500 nM
same,therapeutic indices (CC50/IC50 for CD4),[2],exceeding 100
"C=C1CN(S(=O)(=O)c2ccc(C)cc2)CCc2cc(CC(C)C)cc(n2)CCN(S(=O)(=O)c2ccc(C)cc2)C1.Cl [Compound 3k, 13-Isobutyl-6-methylene-4,8-di(p-toluenesulfonyl)-4,8,15-triazabicyclo[9.3.1]pentadeca-1(15),11,13-triene]",therapeutic indices (CC50/IC50 for CD4),[2],exceeding 100
"Cc1ccc(S(=O)(=O)N2CCc3cc(C(C)(C)C)cc(n3)CCN(S(=O)(=O)c3ccc(C)cc3)CC2)cc1 [Compound 16, 12-tert-Butyl-4,7-bis(p-toluenenesulfonyl)-4,7,14-triazabicyclo[8.3.1]tetradeca-1(14),1 0,12-triene]",CD4 down-modulation (in words),[1],no observable
same,anti-HIV activity (in words),[3],no observable
"C=C1CN(S(=O)(=O)c2ccc(C)cc2)Cc2cccc3cc4cccc(c4nc23)CN(S(=O)(=O)c2ccc(C)cc2)C1 [Compound 23, 9-Methylene-7,11,19-7,11-bis(p-toluenesulfonyl)-triazatetracyclo[15.3.1.0^5,20.0^13,18]henicosa-1(21),2,4,13,15,17,19-heptaene]",CD4 down-modulation (in words),[1],no observable
same,anti-HIV activity (in words),[3],no observable

# — article PMC7741178 (Bioorganic & medicinal chemistry, 2020)
